The record followed here is ChEMBL document CHEMBL1152560, “Substituted 2-arylbenzothiazoles as kinase inhibitors: hit-to-lead optimization” (Bioorg Med Chem, 2009).

Each structure is given as a SMILES string.

A word on the IC50: it is the concentration that inhibits the measured activity by half. High values mean a need for much substance, low ones inhibition by little substance.

Assay [1] addresses T1, Myotonin-protein kinase (Homo sapiens) (UniProt Q09013).
T1 sequence (whole entry): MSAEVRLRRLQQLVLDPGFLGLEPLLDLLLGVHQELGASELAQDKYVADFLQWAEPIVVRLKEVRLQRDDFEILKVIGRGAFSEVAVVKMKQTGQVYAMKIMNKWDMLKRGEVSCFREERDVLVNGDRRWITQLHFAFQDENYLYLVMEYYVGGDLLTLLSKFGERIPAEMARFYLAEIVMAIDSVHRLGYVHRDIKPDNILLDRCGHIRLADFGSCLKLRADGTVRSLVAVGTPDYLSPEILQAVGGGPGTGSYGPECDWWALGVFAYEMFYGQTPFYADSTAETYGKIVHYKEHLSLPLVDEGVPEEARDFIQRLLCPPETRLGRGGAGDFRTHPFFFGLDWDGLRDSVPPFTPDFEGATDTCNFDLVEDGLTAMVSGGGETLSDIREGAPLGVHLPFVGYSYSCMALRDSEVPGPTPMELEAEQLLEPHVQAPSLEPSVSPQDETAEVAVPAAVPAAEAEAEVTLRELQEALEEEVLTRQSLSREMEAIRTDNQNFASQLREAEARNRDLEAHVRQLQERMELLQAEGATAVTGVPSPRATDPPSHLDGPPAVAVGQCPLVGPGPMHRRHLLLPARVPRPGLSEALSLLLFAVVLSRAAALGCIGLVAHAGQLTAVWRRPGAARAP
Description: Residual activity of DMPK at 1 uM by microplate scintillation counting.

Assay [2] addresses T2, Testis-specific serine/threonine-protein kinase 1 (Homo sapiens) (UniProt Q9BXA7).
T2 sequence (whole entry): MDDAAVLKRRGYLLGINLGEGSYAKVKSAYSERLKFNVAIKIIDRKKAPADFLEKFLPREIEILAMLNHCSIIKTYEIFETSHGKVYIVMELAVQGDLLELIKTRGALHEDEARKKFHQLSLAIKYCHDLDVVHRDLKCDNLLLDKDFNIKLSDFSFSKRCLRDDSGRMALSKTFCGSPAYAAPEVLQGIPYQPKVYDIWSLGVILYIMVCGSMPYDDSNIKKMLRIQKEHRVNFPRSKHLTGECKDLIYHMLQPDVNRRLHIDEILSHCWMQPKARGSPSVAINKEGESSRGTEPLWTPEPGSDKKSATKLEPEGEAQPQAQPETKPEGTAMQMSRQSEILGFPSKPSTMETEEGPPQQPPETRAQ
In words: Residual activity of TSSK1 at 10 uM by microplate scintillation counting.

The target in assay [3] is G protein-coupled receptor kinase 4 (Homo sapiens) (UniProt P32298). Description: Residual activity of GRK4 at 1 uM by microplate scintillation counting.
The target of assay [4] is Cyclin-dependent kinase 1/cyclin B1 (Homo sapiens) (UniProt P06493+P14635). In words: Residual activity of CDK1/CyclinB1 at 10 uM by microplate scintillation counting. The assay is classed as protein-complex assay.
Chain of Cyclin-dependent kinase 1/cyclin B1 (Homo sapiens) (P06493 whole entry, looked up): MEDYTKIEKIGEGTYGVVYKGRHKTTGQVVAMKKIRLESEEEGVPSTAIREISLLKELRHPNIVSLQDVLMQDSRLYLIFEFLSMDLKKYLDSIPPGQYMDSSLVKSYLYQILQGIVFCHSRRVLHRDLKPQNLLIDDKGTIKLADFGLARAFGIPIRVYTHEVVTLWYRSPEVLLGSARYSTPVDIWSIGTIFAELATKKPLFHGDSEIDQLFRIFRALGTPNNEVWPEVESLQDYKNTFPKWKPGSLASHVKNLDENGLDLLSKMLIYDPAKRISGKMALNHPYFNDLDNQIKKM
Chain of Cyclin-dependent kinase 1/cyclin B1 (Homo sapiens) (P14635 whole entry, looked up): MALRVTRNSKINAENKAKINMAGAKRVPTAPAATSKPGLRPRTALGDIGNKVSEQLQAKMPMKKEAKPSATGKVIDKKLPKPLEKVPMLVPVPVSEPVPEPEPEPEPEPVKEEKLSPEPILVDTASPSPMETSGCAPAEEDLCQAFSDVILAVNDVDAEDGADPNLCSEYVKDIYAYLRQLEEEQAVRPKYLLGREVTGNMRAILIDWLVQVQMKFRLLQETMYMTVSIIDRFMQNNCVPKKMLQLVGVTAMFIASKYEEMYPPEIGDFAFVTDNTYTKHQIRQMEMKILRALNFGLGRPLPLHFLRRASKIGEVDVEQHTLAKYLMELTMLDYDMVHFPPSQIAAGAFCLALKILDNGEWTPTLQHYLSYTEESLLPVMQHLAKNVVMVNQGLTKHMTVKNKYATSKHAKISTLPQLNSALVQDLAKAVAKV
Assay [5] addresses High affinity nerve growth factor receptor (Homo sapiens) (UniProt P04629). In words: Residual activity of TRK-A at 10 uM by microplate scintillation counting.
In assay [6] the target is T3, Platelet-derived growth factor receptor beta (Homo sapiens, UniProt P09619). Description: Residual activity of PDGFRbeta at 0.1 uM by microplate scintillation counting.
T3 sequence (P09619 whole entry): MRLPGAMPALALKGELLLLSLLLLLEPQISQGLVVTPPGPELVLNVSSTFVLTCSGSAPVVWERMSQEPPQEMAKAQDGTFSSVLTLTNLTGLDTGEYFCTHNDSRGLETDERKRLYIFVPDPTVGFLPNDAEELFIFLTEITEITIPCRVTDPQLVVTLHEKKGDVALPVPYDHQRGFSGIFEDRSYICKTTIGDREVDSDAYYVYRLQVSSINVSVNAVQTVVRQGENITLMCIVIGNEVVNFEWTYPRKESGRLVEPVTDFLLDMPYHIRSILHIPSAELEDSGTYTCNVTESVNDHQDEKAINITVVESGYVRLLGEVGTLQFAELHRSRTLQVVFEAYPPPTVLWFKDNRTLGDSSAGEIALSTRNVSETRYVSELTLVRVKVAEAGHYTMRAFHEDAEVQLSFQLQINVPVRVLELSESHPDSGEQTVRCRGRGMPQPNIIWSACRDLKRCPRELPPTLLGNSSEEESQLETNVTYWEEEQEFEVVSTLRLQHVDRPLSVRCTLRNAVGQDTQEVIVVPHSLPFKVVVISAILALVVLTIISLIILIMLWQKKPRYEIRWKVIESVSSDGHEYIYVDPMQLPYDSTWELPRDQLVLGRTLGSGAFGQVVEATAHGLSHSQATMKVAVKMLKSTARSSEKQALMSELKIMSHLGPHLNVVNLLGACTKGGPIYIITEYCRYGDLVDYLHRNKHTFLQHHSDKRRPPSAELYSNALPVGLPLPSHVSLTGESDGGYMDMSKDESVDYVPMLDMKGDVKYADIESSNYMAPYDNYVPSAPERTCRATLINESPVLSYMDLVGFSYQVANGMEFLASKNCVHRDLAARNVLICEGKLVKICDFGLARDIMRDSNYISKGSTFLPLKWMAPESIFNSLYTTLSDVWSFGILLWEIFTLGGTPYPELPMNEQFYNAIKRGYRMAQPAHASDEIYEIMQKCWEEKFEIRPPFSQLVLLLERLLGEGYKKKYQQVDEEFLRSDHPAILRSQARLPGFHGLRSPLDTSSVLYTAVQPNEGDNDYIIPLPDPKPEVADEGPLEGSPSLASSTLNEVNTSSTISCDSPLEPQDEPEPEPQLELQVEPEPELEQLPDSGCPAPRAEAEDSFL
Assay [7] concerns the target Mitogen-activated protein kinase kinase kinase 8 (Homo sapiens) (UniProt P41279). Description: Residual activity of COT at 1 uM by microplate scintillation counting.
The target of assay [8] is Maternal embryonic leucine zipper kinase (Homo sapiens) (UniProt Q14680). Description: Residual activity of MELK at 0.1 uM by microplate scintillation counting.
Chain of Maternal embryonic leucine zipper kinase (Homo sapiens) (Q14680 whole entry, looked up): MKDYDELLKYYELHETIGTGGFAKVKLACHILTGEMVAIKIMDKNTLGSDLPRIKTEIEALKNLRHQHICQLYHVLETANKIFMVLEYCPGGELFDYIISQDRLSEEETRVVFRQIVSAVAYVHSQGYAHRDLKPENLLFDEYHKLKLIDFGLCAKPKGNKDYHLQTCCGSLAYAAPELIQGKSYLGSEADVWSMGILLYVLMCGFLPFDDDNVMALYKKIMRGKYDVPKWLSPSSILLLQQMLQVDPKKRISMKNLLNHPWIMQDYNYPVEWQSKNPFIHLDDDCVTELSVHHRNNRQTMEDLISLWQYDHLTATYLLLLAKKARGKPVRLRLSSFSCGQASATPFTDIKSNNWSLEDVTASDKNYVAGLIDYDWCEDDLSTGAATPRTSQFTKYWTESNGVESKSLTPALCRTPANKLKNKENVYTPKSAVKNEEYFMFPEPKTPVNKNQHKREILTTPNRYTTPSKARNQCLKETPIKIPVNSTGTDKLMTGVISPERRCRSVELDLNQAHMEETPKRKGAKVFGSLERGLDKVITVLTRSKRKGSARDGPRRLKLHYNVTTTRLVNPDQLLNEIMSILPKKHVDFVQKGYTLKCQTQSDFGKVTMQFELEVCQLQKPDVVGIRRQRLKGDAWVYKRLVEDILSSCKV
Assay [9] concerns the target Cyclin-dependent kinase 4/cyclin D1 (Homo sapiens) (UniProt P11802+P24385). Description: Residual activity of CDK4/Cyclin D1 at 0.1 uM by microplate scintillation counting. The assay is classed as protein-complex assay.
Assay [10] concerns the target Serine/threonine-protein kinase PAK 4 (Homo sapiens) (UniProt O96013). Description: Residual activity of PAK4 at 0.1 uM by microplate scintillation counting.
For assay [11], the target named is Glycogen synthase kinase-3 alpha (Homo sapiens) (UniProt P49840). In words: Residual activity of GSK3alpha at 0.1 uM by microplate scintillation counting.
Chain of Glycogen synthase kinase-3 alpha (Homo sapiens) (P49840 2-483 limits assumed): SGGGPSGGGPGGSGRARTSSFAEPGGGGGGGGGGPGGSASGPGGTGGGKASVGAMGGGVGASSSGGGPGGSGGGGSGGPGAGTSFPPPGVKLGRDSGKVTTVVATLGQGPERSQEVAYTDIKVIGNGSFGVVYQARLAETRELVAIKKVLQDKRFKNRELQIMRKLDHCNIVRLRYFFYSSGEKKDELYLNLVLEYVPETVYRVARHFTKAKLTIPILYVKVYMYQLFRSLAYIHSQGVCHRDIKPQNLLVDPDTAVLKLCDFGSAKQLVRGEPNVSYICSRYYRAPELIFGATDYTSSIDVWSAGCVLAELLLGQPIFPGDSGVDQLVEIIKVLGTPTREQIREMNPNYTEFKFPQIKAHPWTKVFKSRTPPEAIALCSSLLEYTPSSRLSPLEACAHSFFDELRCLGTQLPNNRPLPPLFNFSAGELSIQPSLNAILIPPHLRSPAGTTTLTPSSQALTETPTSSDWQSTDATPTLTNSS
For assay [12], the target named is Interleukin-1 receptor-associated kinase 1 (Homo sapiens) (UniProt P51617). In words: Residual activity of IRAKI at 10 uM by microplate scintillation counting.
Chain of Interleukin-1 receptor-associated kinase 1 (Homo sapiens) (P51617 whole entry, looked up): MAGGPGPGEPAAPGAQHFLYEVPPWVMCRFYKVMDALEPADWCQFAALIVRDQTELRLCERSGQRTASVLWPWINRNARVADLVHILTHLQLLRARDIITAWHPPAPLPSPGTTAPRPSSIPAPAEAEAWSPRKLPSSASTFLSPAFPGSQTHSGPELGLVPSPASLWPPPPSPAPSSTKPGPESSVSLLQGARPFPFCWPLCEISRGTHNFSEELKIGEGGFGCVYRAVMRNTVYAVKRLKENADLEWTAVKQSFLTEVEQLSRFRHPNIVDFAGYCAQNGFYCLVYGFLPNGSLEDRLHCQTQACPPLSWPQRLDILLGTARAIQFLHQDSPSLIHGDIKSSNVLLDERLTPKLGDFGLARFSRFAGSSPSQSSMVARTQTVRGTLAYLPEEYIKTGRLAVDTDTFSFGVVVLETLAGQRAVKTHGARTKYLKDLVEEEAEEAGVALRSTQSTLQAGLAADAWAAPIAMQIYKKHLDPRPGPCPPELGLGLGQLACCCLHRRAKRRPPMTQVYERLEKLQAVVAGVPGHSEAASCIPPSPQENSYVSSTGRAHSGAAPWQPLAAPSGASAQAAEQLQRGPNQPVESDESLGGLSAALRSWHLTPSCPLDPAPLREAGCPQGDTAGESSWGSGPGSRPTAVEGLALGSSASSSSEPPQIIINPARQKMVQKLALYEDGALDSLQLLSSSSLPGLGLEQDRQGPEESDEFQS
For assay [13], the target named is Serine/threonine-protein kinase N2 (Homo sapiens) (UniProt Q16513). In words: Residual activity of PRK2 at 10 uM by microplate scintillation counting.
Assay [14] addresses Cyclin-dependent kinase 2/cyclin E1 (Homo sapiens) (UniProt P24864+P24941). In words: Residual activity of CDK2/Cyclin E at 10 uM by microplate scintillation counting. The assay is classed as protein-complex assay.
Assay [15] has as its target RAC-alpha serine/threonine-protein kinase (Homo sapiens) (UniProt P31749). In words: Residual activity of AKT1 at 1 uM by microplate scintillation counting.
Assay [16] deals with CDK6/cyclin D1 (Homo sapiens) (UniProt P24385+Q00534). In words: Residual activity of CDK6/Cyclin D1 at 10 uM by microplate scintillation counting. The assay is classed as protein-complex assay.
The target in assay [17] is Calcium/calmodulin-dependent protein kinase type II subunit beta (Homo sapiens) (UniProt Q13554). Description: Residual activity of CAMK2B at 1 uM by microplate scintillation counting.
Chain of Calcium/calmodulin-dependent protein kinase type II subunit beta (Homo sapiens) (Q13554 whole entry): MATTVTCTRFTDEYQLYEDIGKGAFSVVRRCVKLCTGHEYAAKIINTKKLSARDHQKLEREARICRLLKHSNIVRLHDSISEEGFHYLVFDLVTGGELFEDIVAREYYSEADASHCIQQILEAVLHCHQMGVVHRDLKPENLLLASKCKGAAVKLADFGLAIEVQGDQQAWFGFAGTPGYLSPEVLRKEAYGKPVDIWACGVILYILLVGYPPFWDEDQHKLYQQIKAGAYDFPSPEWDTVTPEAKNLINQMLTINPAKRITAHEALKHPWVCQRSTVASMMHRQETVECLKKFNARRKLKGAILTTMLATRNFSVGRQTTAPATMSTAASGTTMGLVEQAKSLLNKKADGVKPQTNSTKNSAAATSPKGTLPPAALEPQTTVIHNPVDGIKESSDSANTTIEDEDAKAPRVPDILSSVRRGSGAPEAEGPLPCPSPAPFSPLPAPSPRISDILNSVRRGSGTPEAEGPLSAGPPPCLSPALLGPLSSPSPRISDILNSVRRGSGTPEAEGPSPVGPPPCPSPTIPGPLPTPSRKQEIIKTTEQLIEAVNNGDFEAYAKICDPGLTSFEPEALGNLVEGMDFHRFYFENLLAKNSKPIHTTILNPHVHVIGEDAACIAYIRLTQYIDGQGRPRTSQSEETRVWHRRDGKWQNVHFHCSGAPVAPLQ
Assay [18] addresses T3, Platelet-derived growth factor receptor beta. Description: Inhibition of PDGFRbeta by microplate scintillation counting. Summed up: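 Substrates: tetra(LRRWSLG) for Aurora A/B; poly(Ala,Glu,Lys,Tyr)6:2:5:1 for PDGFRβ; poly(Glu,Tyr)4:1 for TIE2 and VEGFR2. Stopped with 2% H3PO4.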
Assay [19] concerns the target Serine/threonine-protein kinase PLK1 (Homo sapiens) (UniProt P53350). In words: Residual activity of PLK1 at 10 uM by microplate scintillation counting.
Assay [20] has as its system T4, Dual specificity mitogen-activated protein kinase kinase 6 (Homo sapiens), P52564 [S207D,T211D].
T4 sequence (whole entry): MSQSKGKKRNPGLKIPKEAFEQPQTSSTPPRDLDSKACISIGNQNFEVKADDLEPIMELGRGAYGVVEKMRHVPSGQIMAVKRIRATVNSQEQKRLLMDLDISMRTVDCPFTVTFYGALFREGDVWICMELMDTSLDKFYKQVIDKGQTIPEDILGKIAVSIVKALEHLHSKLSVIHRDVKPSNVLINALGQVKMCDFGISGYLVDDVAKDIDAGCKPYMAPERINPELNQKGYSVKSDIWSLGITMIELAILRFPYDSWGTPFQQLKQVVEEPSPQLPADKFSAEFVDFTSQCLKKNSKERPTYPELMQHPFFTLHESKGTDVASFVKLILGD
In words: Residual activity of MKK6 S207D/T211D mutant at 10 uM by microplate scintillation counting.

Assay [21] deals with Dual specificity tyrosine-phosphorylation-regulated kinase 1B (Homo sapiens) (UniProt Q9Y463). In words: Residual activity of DYRK1B at 10 uM by microplate scintillation counting.
Chain of Dual specificity tyrosine-phosphorylation-regulated kinase 1B (Homo sapiens) (Q9Y463 whole entry, looked up): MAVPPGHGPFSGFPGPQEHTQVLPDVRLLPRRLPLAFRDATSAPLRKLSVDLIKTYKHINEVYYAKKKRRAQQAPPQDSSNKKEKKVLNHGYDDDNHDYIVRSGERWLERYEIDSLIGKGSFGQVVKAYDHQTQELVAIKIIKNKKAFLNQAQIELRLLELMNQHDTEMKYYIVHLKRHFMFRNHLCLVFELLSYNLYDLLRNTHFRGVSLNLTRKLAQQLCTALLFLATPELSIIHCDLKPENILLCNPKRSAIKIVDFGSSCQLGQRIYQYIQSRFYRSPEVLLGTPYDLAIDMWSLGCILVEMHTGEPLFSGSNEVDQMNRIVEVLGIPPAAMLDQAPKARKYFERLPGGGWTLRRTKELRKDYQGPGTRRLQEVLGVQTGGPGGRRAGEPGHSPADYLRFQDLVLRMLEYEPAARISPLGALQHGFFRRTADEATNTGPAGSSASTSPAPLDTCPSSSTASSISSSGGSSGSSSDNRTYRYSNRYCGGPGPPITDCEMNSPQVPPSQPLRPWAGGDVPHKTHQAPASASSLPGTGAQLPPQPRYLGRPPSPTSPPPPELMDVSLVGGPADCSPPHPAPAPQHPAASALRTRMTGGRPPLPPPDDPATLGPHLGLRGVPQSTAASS

With `COc1cc2c(Oc3ccc(-c4nc5ccccc5s4)cc3)ncnc2cc1OCCCN1CCCC1`, the residual activity in assay [1] was 104%; in assay [2], 322%; in assay [3], 97%; in assay [4], 96%; in [5], 55%; in assay [6], 95%. Besides, the residual activity is 73% in assay [7]; 34% in [8]; 98% in assay [9]; 96% in [10]; 95% in assay [11]; 18% in assay [12]. The residual activity was 85% in assay [13]; 116% in assay [14]; 97% in [15]; 140% in [16]; 70% in [17]; 123% in [19]. Further, the figures for the residual activity in assay [20] and in assay [21] were 148% and 136%, respectively. The compound also returned an IC50 in [18] of 7.7 µM.

On to `COc1cc2c(Oc3ccc(-c4nc5ccccc5s4)cc3F)ncnc2cc1OCCCN1CCN(C)CC1`, for which the residual activity in assay [1] turned out to be 121%; in assay [2] it was 397%; in assay [3], 106%; in assay [4] it was 100%; in assay [5], 34%; in assay [6] it was 95%. Besides, the residual activity was 77% in assay [7]; 60% in [8]; 98% in [9]; 99% in assay [10]; 104% in assay [11]; 18% in assay [12]. In addition, the residual activity amounted to 75% in assay [13]; 194% in assay [14]; 100% in assay [15]; 167% in assay [16]; 82% in assay [17]; 100% in [19]. Also, the values for the residual activity in assay [20] and in assay [21] were 164% and 194%, respectively. In assay [18], this compound had an IC50 of 6.1 µM.

As to `COc1cc2c(Oc3ccc(-c4nc5ccccc5s4)cc3)ncnc2cc1OCCCN1CCN(C)CC1`, the residual activity in [1] was 106%; in [2], 406%; in assay [3], 94%; in [4], 111%; in assay [5] it was 81%; in [6], 94%. For the same compound, the residual activity in assay [7] is -18%; in assay [8], 111%; in assay [9], 96%; in assay [10], 102%; in assay [11], 103%; in [12], 23%. The residual activity in assay [13] stood at 95%; in assay [14], 186%; in [15], 109%; in assay [16] it was 193%; in [17], 103%; in [19], 134%. The figures for the residual activity in assay [20] and in [21] were 185% and 224%, respectively. The compound also came in with an IC50 in assay [18] of 3.5 µM.
